Assay results: ChEMBL document CHEMBL1142492 (J Med Chem, 2008)
pIC50: −log10 of the molar value.

Assays:
[1] = organism: Rattus norvegicus; conditions: 3 uM
[2] = biological target: Maternal embryonic leucine zipper kinase (Homo sapiens) (UniProt Q14680); experiment: Inhibition of MELK at 3 uM
[3] = biological target: Mitogen-activated protein kinase 11 (Homo sapiens) (UniProt Q15759); experiment: Inhibition of p38-beta at 3 uM
[4] = biological target: Dual specificity protein kinase TTK (Homo sapiens) (UniProt P33981); experiment: Inhibition of TTK at 3 uM
[5] = biological target: Receptor-interacting serine/threonine-protein kinase 2 (Homo sapiens) (UniProt O43353); experiment: Inhibition of RIPK2 at 3 uM
[6] = biological target: Neuropeptide Y receptor type 1 (Homo sapiens) (UniProt P25929); experiment: Inhibition of human neuropeptide Y Y1 receptor at 3 uM
Summary of the method: (§1)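 Counter-screen binding/enzyme panel at single 3 μM, n=2; results as percent inhibition. Species per target as listed (rat NMDA, GABAA sites; human receptors, transporters; rabbit ACE).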

[7] = in vivo; conditions: Sprague-Dawley, rat, po, 2 mg/kg
[8] = biological target: Phosphatidylinositol 4,5-bisphosphate 3-kinase catalytic subunit alpha isoform (Homo sapiens) (UniProt P42336); experiment: Inhibition of PIK3CA at 3 uM
[9] = organism: Rattus norvegicus; conditions: 3 uM; remark: listed apart in the source
[10] = biological target: Mitogen-activated protein kinase 12 (Homo sapiens) (UniProt P53778); experiment: Inhibition of p38-gamma at 3 uM
[11] = biological target: D(3) dopamine receptor (Homo sapiens) (UniProt P35462); experiment: Inhibition of human dopamine D3 receptor at 3 uM
Summary of the method: as §1

[12] = biological target: Serine/threonine-protein kinase 26 (Homo sapiens) (UniProt Q9P289); experiment: Inhibition of MST4 at 3 uM
[13] = biological target: Tyrosine-protein kinase Tec (Homo sapiens) (UniProt P42680); experiment: Inhibition of TEC at 3 uM
[14] = biological target: Inhibitor of nuclear factor kappa-B kinase subunit beta (Homo sapiens) (UniProt O14920); experiment: Inhibition of IKK-beta at 3 uM
[15] = biological target: Cyclin-dependent kinase 18 (Homo sapiens) (UniProt Q07002); experiment: Inhibition of PCTK3 at 3 uM
[16] = biological target: Tyrosine-protein kinase receptor Tie-1 (Homo sapiens) (UniProt P35590); experiment: Inhibition of TIE1 at 3 uM
[17] = biological target: Casein kinase I isoform gamma-1 (Homo sapiens) (UniProt Q9HCP0); experiment: Inhibition of CSNK1G1 at 3 uM
[18] = biological target: Rho-associated protein kinase 2 (Homo sapiens, UniProt O75116); experiment: Inhibition of ROCK2
[19] = biological target: RAC-alpha serine/threonine-protein kinase (Homo sapiens, UniProt P31749); experiment: Inhibition of AKT1 at 3 uM
[20] = biological target: Glutamate NMDA receptor (Rattus norvegicus) (UniProt P35439+Q00959+Q00960+Q00961+Q62645+Q8VHN2+Q9R1M7); experiment: Displacement of phencyclidine from rat NMDA receptor at 3 uM; assay type: protein-complex assay
Summary of the method: as §1

[21] = biological target: Mitogen-activated protein kinase kinase kinase 4 (Homo sapiens) (UniProt Q9Y6R4); experiment: Inhibition of MAP3K4 at 3 uM
[22] = biological target: Serine/threonine-protein kinase Nek5 (Homo sapiens) (UniProt Q6P3R8); experiment: Inhibition of NEK5 at 3 uM
[23] = biological target: Casein kinase I isoform gamma-3 (Homo sapiens) (UniProt Q9Y6M4); experiment: Inhibition of CSNK1G3 at 3 uM
[24] = biological target: Serine/threonine-protein kinase PAK 5 (Homo sapiens) (UniProt Q9P286); experiment: Inhibition of PAK7/PAK5 at 3 uM
[25] = biological target: Insulin receptor (Homo sapiens) (UniProt P06213); experiment: Inhibition of INSR at 3 uM
[26] = biological target: Cyclin-dependent kinase 14 (Homo sapiens) (UniProt O94921); experiment: Inhibition of PFTK1 at 3 uM
[27] = biological target: Serine/threonine-protein kinase pim-2 (Homo sapiens) (UniProt Q9P1W9); experiment: Inhibition of PIM2 at 3 uM
[28] = biological target: Serine/threonine-protein kinase MARK1 (Homo sapiens) (UniProt Q9P0L2); experiment: Inhibition of MARK1 at 3 uM
[29] = biological target: Tyrosine-protein kinase ITK/TSK (Homo sapiens) (UniProt Q08881); experiment: Inhibition of ITK at 3 uM
[30] = biological target: Proto-oncogene tyrosine-protein kinase ROS (Homo sapiens) (UniProt P08922); experiment: Inhibition of ROS1 at 3 uM
[31] = biological target: Mitogen-activated protein kinase kinase kinase 9 (Homo sapiens) (UniProt P80192); experiment: Inhibition of MLK1 at 3 uM
[32] = biological target: Cysteinyl leukotriene receptor 1 (Homo sapiens) (UniProt Q9Y271); experiment: Inhibition of human CysLT1 receptor at 3 uM
[33] = tested on: Mast/stem cell growth factor receptor Kit (Homo sapiens), P10721 [D816V]; experiment: Inhibition of KIT D816V mutant at 3 uM
[34] = biological target: Activated CDC42 kinase 1 (Homo sapiens) (UniProt Q07912); experiment: Inhibition of TNK2 at 3 uM
[35] = biological target: Serine/threonine-protein kinase PAK 6 (Homo sapiens) (UniProt Q9NQU5); experiment: Inhibition of PAK6 at 3 uM
[36] = organism: Rattus norvegicus; conditions: 3 uM; remark: listed apart in the source
[37] = tested on: Mast/stem cell growth factor receptor Kit (Homo sapiens), P10721 [V559D,V654A]; experiment: Inhibition of KIT V559D,V654A mutant at 3 uM
[38] = biological target: Serine/threonine-protein kinase Nek2 (Homo sapiens) (UniProt P51955); experiment: Inhibition of NEK2 at 3 uM
[39] = biological target: Endothelin receptor type B (Homo sapiens) (UniProt P24530); experiment: Inhibition of human endothelin ETB receptor at 3 uM
Summary of the method: as §1

[40] = biological target: Tyrosine-protein kinase Yes (Homo sapiens) (UniProt P07947); experiment: Inhibition of YES at 3 uM
[41] = biological target: Mu-type opioid receptor (Homo sapiens) (UniProt P35372); experiment: Inhibition of human mu opioid receptor at 3 uM
Summary of the method: as §1

[42] = biological target: Serine/threonine-protein kinase Nek7 (Homo sapiens) (UniProt Q8TDX7); experiment: Inhibition of NEK7 at 3 uM
[43] = tested on: Mast/stem cell growth factor receptor Kit (Homo sapiens), P10721 [V559D]; experiment: Inhibition of KIT V559D mutant at 3 uM
[44] = biological target: Tyrosine-protein kinase ABL2 (Homo sapiens) (UniProt P42684); experiment: Inhibition of ABL2 at 3 uM
[45] = biological target: Mitogen-activated protein kinase 1 (Homo sapiens) (UniProt P28482); experiment: Inhibition of ERK2 at 3 uM
Summary of the method: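 Single-concentration kinase panel scoring: each value is the percentage of enzyme activity remaining relative to a DMSO-only control. An activity statistically indistinct from DMSO control was scored "no hit".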

[46] = biological target: Tyrosine-protein kinase ABL1 (Homo sapiens) (UniProt P00519); experiment: Inhibition of ABL1 at 3 uM

Sequence of Serine/threonine-protein kinase Nek2 (Homo sapiens) (P51955 whole entry): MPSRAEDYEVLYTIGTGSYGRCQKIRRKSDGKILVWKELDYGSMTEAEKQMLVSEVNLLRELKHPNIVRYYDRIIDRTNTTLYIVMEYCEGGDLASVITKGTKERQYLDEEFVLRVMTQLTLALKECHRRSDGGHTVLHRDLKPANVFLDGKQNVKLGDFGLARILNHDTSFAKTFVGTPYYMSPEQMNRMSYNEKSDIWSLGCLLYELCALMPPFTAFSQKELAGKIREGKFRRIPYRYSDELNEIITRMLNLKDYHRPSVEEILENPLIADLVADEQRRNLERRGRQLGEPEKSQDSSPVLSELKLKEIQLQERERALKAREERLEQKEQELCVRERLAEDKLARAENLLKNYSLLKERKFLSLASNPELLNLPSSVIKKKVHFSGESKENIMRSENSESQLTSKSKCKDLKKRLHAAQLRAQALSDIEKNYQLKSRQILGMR
Sequence of Maternal embryonic leucine zipper kinase (Homo sapiens) (Q14680 whole entry, looked up): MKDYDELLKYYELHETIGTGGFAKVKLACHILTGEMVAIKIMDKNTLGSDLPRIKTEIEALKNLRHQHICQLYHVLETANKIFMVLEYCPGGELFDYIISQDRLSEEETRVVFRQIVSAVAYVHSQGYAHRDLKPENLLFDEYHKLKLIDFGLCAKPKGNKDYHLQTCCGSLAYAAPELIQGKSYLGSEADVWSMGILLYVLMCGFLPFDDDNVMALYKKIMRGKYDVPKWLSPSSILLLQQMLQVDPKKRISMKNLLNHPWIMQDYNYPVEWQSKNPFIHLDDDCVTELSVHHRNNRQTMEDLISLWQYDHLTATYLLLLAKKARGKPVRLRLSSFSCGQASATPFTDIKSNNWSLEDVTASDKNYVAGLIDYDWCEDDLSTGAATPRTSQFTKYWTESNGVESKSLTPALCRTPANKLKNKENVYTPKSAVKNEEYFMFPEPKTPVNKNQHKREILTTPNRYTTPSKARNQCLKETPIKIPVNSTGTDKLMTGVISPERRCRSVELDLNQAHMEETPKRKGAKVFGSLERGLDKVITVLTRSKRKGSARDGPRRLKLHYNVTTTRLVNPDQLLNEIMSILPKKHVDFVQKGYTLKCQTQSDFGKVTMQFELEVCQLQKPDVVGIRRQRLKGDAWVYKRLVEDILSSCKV
Sequence of Tyrosine-protein kinase Yes (Homo sapiens) (P07947 2-543 limits assumed): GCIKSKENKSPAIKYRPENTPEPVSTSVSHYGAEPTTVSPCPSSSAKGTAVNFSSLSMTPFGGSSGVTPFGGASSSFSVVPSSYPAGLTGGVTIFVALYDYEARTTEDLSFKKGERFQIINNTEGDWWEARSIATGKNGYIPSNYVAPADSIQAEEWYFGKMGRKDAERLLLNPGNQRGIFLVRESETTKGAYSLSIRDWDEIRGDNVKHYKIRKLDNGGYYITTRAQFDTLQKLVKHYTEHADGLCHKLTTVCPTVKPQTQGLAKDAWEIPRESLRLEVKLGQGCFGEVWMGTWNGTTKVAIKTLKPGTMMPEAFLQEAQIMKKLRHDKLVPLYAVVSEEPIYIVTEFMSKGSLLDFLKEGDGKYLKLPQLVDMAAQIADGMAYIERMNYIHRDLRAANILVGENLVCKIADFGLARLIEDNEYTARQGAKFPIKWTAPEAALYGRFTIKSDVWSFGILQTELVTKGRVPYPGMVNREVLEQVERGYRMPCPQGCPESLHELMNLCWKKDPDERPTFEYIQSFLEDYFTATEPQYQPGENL
Sequence of Serine/threonine-protein kinase PAK 5 (Homo sapiens) (Q9P286 whole entry, looked up): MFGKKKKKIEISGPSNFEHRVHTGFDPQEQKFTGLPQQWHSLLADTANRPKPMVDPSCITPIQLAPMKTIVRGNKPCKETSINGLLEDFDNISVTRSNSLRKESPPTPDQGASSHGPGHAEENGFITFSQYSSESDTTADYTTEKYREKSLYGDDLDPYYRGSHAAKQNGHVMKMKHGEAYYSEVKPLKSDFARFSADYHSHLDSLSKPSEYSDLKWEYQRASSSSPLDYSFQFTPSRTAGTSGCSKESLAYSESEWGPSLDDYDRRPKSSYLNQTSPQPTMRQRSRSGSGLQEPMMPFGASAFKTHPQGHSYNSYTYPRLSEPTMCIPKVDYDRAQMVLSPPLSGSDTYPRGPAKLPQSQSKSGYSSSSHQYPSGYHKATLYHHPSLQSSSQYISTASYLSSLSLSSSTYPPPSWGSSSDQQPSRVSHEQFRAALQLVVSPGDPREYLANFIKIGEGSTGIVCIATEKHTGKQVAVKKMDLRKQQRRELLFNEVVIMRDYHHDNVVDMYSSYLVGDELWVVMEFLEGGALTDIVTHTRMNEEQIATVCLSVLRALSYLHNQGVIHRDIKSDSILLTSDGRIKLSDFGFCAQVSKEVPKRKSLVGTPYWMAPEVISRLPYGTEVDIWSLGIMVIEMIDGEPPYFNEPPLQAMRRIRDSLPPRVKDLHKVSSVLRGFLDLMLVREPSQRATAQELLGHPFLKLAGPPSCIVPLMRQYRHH
Sequence of Mitogen-activated protein kinase kinase kinase 4 (Homo sapiens) (Q9Y6R4 whole entry): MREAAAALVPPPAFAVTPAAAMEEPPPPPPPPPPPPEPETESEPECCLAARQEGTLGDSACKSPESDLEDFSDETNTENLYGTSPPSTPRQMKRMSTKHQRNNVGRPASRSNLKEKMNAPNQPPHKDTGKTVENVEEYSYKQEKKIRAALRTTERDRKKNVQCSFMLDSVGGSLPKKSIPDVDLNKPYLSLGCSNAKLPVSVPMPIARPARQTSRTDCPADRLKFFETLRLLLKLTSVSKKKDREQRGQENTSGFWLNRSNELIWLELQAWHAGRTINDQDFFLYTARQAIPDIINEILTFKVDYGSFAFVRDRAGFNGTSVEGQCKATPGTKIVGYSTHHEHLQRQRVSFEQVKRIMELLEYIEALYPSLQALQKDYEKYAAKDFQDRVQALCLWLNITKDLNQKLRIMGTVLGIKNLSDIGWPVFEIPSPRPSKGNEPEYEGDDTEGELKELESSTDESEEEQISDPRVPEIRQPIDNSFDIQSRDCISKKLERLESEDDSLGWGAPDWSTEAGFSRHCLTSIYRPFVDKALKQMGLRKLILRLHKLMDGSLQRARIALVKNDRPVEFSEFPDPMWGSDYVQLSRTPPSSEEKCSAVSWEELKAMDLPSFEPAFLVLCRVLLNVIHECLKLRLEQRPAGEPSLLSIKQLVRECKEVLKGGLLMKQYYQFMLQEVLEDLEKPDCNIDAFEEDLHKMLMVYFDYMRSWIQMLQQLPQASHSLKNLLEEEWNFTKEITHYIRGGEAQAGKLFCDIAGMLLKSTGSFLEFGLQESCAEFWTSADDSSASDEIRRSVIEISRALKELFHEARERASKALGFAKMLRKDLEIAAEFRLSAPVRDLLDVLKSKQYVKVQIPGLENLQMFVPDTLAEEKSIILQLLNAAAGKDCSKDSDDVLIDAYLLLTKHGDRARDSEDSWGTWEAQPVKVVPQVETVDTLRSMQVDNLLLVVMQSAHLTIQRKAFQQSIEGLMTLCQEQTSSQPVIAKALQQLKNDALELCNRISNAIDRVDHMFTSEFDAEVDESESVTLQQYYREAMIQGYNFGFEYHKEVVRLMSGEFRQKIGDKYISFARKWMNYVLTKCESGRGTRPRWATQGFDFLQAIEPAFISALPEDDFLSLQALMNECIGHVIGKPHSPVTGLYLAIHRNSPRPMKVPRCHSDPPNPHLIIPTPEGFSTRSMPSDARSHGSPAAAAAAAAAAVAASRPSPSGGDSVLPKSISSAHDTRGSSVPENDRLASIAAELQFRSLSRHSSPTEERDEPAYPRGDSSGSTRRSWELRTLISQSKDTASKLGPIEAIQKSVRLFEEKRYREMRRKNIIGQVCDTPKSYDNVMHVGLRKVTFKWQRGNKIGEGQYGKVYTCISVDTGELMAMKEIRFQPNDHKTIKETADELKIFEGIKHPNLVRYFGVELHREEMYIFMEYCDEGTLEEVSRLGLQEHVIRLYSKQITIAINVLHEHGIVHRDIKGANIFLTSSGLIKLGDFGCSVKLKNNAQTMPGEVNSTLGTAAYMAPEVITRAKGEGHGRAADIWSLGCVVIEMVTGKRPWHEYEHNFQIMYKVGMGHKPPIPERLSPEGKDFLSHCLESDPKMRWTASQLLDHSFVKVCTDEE
Sequence of Serine/threonine-protein kinase Nek5 (Homo sapiens) (Q6P3R8 whole entry, canonical isoform): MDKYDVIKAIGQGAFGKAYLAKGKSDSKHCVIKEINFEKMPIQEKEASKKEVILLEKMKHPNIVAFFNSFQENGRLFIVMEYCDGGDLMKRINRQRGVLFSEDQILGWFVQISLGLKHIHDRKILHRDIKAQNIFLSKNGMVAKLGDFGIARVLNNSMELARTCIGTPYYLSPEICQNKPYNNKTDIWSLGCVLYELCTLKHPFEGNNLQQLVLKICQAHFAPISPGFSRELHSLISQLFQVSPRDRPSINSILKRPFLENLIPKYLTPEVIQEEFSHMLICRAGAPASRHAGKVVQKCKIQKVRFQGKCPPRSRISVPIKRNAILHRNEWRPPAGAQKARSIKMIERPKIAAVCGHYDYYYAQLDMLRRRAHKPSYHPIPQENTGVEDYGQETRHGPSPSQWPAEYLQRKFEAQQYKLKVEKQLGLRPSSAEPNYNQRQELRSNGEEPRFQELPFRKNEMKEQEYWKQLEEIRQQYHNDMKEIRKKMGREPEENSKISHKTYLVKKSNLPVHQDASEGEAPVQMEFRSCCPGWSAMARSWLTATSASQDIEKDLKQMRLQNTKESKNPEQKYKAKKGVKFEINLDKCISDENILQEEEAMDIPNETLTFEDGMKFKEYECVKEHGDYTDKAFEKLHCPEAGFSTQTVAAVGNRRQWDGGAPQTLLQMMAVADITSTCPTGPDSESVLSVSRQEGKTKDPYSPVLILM
Sequence of Mitogen-activated protein kinase 12 (Homo sapiens) (P53778 whole entry): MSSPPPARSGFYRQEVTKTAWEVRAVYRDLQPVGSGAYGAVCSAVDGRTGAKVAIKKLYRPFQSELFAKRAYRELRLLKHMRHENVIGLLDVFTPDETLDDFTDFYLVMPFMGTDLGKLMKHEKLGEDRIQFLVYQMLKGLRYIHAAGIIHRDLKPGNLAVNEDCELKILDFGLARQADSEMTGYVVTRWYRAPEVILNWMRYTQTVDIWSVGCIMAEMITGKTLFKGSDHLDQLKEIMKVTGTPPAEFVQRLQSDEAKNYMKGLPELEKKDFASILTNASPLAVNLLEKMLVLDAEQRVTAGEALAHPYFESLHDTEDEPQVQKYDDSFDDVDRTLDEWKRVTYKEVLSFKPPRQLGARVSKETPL

SMILES: CN(C)CCOc1cc(-c2cn[nH]c2)ccc1NC(=O)C1COc2ccccc2O1 (stereo unspecified) [SR-3677]
- inhibition [1]: 47%
- inhibition [2]: < 10%
- inhibition [3]: < 10%
- inhibition [4]: < 10%
- inhibition [5]: < 10%
- inhibition [6]: -8%
- Cmax [7]: 50 nM
- inhibition [8]: < 10%
- inhibition [9]: -1%
- inhibition [10]: < 10%
- inhibition [11]: 15%
- inhibition [12]: < 10%
- inhibition [13]: < 10%
- inhibition [14]: < 10%
- inhibition [15]: < 10%
- inhibition [16]: < 10%
- inhibition [17]: < 10%
- pIC50 [18]: 8.49
- inhibition [19]: < 10%
- inhibition [20]: -2%
- inhibition [21]: < 10%
- inhibition [22]: < 10%
- inhibition [23]: < 10%
- inhibition [24]: < 10%
- inhibition [25]: < 10%
- inhibition [26]: < 10%
- inhibition [27]: < 10%
- inhibition [28]: < 10%
- inhibition [29]: < 10%
- inhibition [30]: < 10%
- inhibition [31]: < 10%
- inhibition [32]: 0%
- inhibition [33]: < 10%
- inhibition [34]: < 10%
- inhibition [35]: < 10%
- inhibition [36]: 17%
- inhibition [37]: < 10%
- inhibition [38]: < 10%
- inhibition [39]: -1%
- inhibition [40]: < 10%
- inhibition [41]: 5%
- inhibition [42]: < 10%
- inhibition [43]: < 10%
- inhibition [44]: < 10%
- inhibition [45]: < 10%
- inhibition [46]: < 10%
